Source: ChEMBL document CHEMBL3877325, “Novel salicylanilides from 4,5-dihalogenated salicylic acids: Synthesis, antimicrobial activity and cytotoxicity” (Bioorg Med Chem, 2017)
In brackets after ≈: the same amount, converted by molar mass.

Legend:
[1] = test system: Mycobacterium tuberculosis; test: Antimycobacterial activity against Mycobacterium tuberculosis H37Rv My 331/88 after 14 days by micromethod; type: functional; settings: H37Rv My 331/88, 336 h
Procedure, shortened: (§1)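 MIC micromethod in Šula's semisynthetic medium at 37 °C, read after 14 and 21 days. Compounds added as DMSO solutions at 500 down to 0.5 µM (twofold-type series: 500, 250, 125, 62.5, 32, 16, 8, 4, 2, 1, 0.5 µM). Isoniazid standard given in sterile water.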

[2] = test system: Mycobacterium tuberculosis; test: Antimycobacterial activity against Mycobacterium tuberculosis H37Rv My 331/88 after 21 days by micromethod; type: functional; settings: H37Rv My 331/88, 504 h; procedure, shortened: as §1
Mycobacterium avium [3] = test: Antimycobacterial activity against Mycobacterium avium My 330/80 after 14 days by micromethod; type: functional; settings: My 330/80, 336 h
Procedure, shortened: (§2)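 M. avium My 330/80 (collection strain) inoculated at 10^-5 dilution into Šula's semisynthetic medium. Compounds added from DMSO solutions at 500, 250, 125, 62.5, 32, 16, 8, 4, 2, 1 and 0.5 µM. MIC determined by micromethod at 37 °C, read after 14 and 21 days.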

Mycobacterium avium [4] = test: Antimycobacterial activity against Mycobacterium avium My 330/80 after 21 days by micromethod; type: functional; settings: My 330/80, 504 h; procedure, shortened: as §2
Mycobacterium kansasii [5] = test: Antimycobacterial activity against Mycobacterium kansasii isolate 235/80 after 7 days by micromethod; type: functional; settings: isolate 235/80, 168 h
Procedure, shortened: (§3)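 MIC in Šula's semisynthetic medium at 37 °C, read after 7, 14 and 21 days. Inoculum is strain dilution 10^-4; 235/80 is a collection strain and 6509/96 a clinical isolate. Compounds are added as DMSO solutions at 500, 250, 125, 62.5, 32, 16, 8, 4, 2, 1 and 0.5 µM. INH (in sterile water) and PAS are the reference drugs.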

Mycobacterium kansasii [6] = test: Antimycobacterial activity against Mycobacterium kansasii isolate 235/80 after 14 days by micromethod; type: functional; settings: isolate 235/80, 336 h; procedure, shortened: as §3
Mycobacterium kansasii [7] = test: Antimycobacterial activity against Mycobacterium kansasii isolate 235/80 after 21 days by micromethod; type: functional; settings: isolate 235/80, 504 h; procedure, shortened: as §3
Mycobacterium kansasii [8] = test: Antimycobacterial activity against Mycobacterium kansasii isolate 6509/96 after 7 days by micromethod; type: functional; settings: isolate 6509/96, 168 h; procedure, shortened: as §3
Mycobacterium kansasii [9] = test: Antimycobacterial activity against Mycobacterium kansasii isolate 6509/96 after 14 days by micromethod; type: functional; settings: isolate 6509/96, 336 h; procedure, shortened: as §3
Mycobacterium kansasii [10] = test: Antimycobacterial activity against Mycobacterium kansasii isolate 6509/96 after 21 days by micromethod; type: functional; settings: isolate 6509/96, 504 h; procedure, shortened: as §3
[11] = Cytotoxicity against human HepG2 cells assessed as reduction in cell viability after 24 hrs by MTS assay; type: toxicity, cell-based
Procedure, shortened: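 HepG2 cells (passages 33-37) are grown in MEM with 10% FBS, L-glutamine and non-essential amino acids. They are seeded at 1 × 10^4 cells/well and treated next day with 0.1-100 µM in triplicate for 24 h at 37 °C, 5% CO2. MTS reagent is added for 2 h and A490 read.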

[12] = Selectivity index, ratio of IC50 for human HepG2 cells to MIC for Mycobacterium tuberculosis H37Rv after 21 days; type: toxicity, cell-based; settings: HepG2 cells versus Mycobacterium tuberculosis H37Rv, read-out: Selectivity Index
Procedure, shortened: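 HepG2 cells (passages 33-37) seeded at 1 × 10^4 per well and treated next day with 0.1–100 µM in triplicate. After 24 h at 37 °C, 5% CO2, MTS reagent added for 2 h and absorbance read at 490 nm. IC50 taken from viability relative to untreated control, then divided by the 21-day H37Rv MIC.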

Row | Compound | MIC [1] | MIC [2] | MIC (Mycobacterium avium [3]) | MIC (Mycobacterium avium [4]) | MIC (Mycobacterium kansasii [5]) | MIC (Mycobacterium kansasii [6]) | MIC (Mycobacterium kansasii [7]) | MIC (Mycobacterium kansasii [8]) | MIC (Mycobacterium kansasii [9]) | MIC (Mycobacterium kansasii [10]) | IC50 at 24 h [11] | selectivity ratio at 504 h [12]
1 | O=C(Nc1cc(C(F)(F)F)cc(C(F)(F)F)c1)c1ccc(Br)cc1O | 2 µM (≈ 0.856 µg/mL) | 4 µM (≈ 1.71 µg/mL) | 32 µM (≈ 13.7 µg/mL) | 32 µM (≈ 13.7 µg/mL) | 8 µM (≈ 3.43 µg/mL) | 8 µM (≈ 3.43 µg/mL) | 16 µM (≈ 6.85 µg/mL) | 8 µM (≈ 3.43 µg/mL) | 16 µM (≈ 6.85 µg/mL) | 16 µM (≈ 6.85 µg/mL) | 8.08 µM | 2.02
2 | O=C(Nc1ccc(Br)cc1)c1cc(Cl)c(Br)cc1O | 2 µM (≈ 0.811 µg/mL) | 2 µM (≈ 0.811 µg/mL) | 32 µM (≈ 13 µg/mL) | 32 µM (≈ 13 µg/mL) | 4 µM (≈ 1.62 µg/mL) | 8 µM (≈ 3.24 µg/mL) | 8 µM (≈ 3.24 µg/mL) | 4 µM (≈ 1.62 µg/mL) | 8 µM (≈ 3.24 µg/mL) | 8 µM (≈ 3.24 µg/mL) | 9.78 µM | 4.89
3 | O=C(Nc1cc(C(F)(F)F)cc(C(F)(F)F)c1)c1cc(Cl)c(Br)cc1O | 2 µM (≈ 0.925 µg/mL) | 2 µM (≈ 0.925 µg/mL) | 32 µM (≈ 14.8 µg/mL) | 32 µM (≈ 14.8 µg/mL) | 8 µM (≈ 3.7 µg/mL) | 8 µM (≈ 3.7 µg/mL) | 8 µM (≈ 3.7 µg/mL) | 8 µM (≈ 3.7 µg/mL) | 8 µM (≈ 3.7 µg/mL) | 8 µM (≈ 3.7 µg/mL) | 4.8 µM | 2.4
4 | O=C(Nc1ccc(Cl)c(Cl)c1)c1ccc(Br)cc1O | 1 µM (≈ 0.361 µg/mL) | 2 µM (≈ 0.722 µg/mL) | 16 µM (≈ 5.78 µg/mL) | 16 µM (≈ 5.78 µg/mL) | 4 µM (≈ 1.44 µg/mL) | 4 µM (≈ 1.44 µg/mL) | 4 µM (≈ 1.44 µg/mL) | 4 µM (≈ 1.44 µg/mL) | 4 µM (≈ 1.44 µg/mL) | 8 µM (≈ 2.89 µg/mL) | 17.7 µM | 8.84
5 | O=C(Nc1ccc(C(F)(F)F)cc1)c1cc(Br)c(Br)cc1O | 2 µM (≈ 0.878 µg/mL) | 2 µM (≈ 0.878 µg/mL) | 32 µM (≈ 14 µg/mL) | 62.5 µM (≈ 27.4 µg/mL) | 4 µM (≈ 1.76 µg/mL) | 4 µM (≈ 1.76 µg/mL) | 4 µM (≈ 1.76 µg/mL) | 4 µM (≈ 1.76 µg/mL) | 4 µM (≈ 1.76 µg/mL) | 4 µM (≈ 1.76 µg/mL) | 6.25 µM | 3.13
6 | O=C(Nc1ccc(Cl)c(Cl)c1)c1cc(Cl)c(Br)cc1O | 2 µM (≈ 0.791 µg/mL) | 4 µM (≈ 1.58 µg/mL) | 125 µM (≈ 49.4 µg/mL) | 125 µM (≈ 49.4 µg/mL) | 8 µM (≈ 3.16 µg/mL) | 8 µM (≈ 3.16 µg/mL) | 8 µM (≈ 3.16 µg/mL) | 8 µM (≈ 3.16 µg/mL) | 8 µM (≈ 3.16 µg/mL) | 8 µM (≈ 3.16 µg/mL) | 11.1 µM | 2.76
7 | O=C(Nc1ccc(Br)cc1)c1cc(Br)c(Br)cc1O | 4 µM (≈ 1.8 µg/mL) | 4 µM (≈ 1.8 µg/mL) | 32 µM (≈ 14.4 µg/mL) | 32 µM (≈ 14.4 µg/mL) | 4 µM (≈ 1.8 µg/mL) | 8 µM (≈ 3.6 µg/mL) | 8 µM (≈ 3.6 µg/mL) | 8 µM (≈ 3.6 µg/mL) | 8 µM (≈ 3.6 µg/mL) | 8 µM (≈ 3.6 µg/mL) | 17.9 µM | 4.47
8 | O=C(Nc1ccc(C(F)(F)F)cc1)c1cc(Cl)c(Br)cc1O | 1 µM (≈ 0.395 µg/mL) | 2 µM (≈ 0.789 µg/mL) | 32 µM (≈ 12.6 µg/mL) | 32 µM (≈ 12.6 µg/mL) | 4 µM (≈ 1.58 µg/mL) | 4 µM (≈ 1.58 µg/mL) | 4 µM (≈ 1.58 µg/mL) | 4 µM (≈ 1.58 µg/mL) | 4 µM (≈ 1.58 µg/mL) | 4 µM (≈ 1.58 µg/mL) | 6.52 µM | 3.26
9 | O=C(Nc1ccc(Cl)c(Cl)c1)c1cc(Br)c(Br)cc1O | 2 µM (≈ 0.88 µg/mL) | 4 µM (≈ 1.76 µg/mL) | 62.5 µM (≈ 27.5 µg/mL) | 62.5 µM (≈ 27.5 µg/mL) | 8 µM (≈ 3.52 µg/mL) | 8 µM (≈ 3.52 µg/mL) | 8 µM (≈ 3.52 µg/mL) | 8 µM (≈ 3.52 µg/mL) | 8 µM (≈ 3.52 µg/mL) | 8 µM (≈ 3.52 µg/mL) | 7.96 µM | 1.99
10 | O=C(Nc1cc(C(F)(F)F)cc(C(F)(F)F)c1)c1cc(Br)c(Br)cc1O | 2 µM (≈ 1.01 µg/mL) | 2 µM (≈ 1.01 µg/mL) | 16 µM (≈ 8.11 µg/mL) | 32 µM (≈ 16.2 µg/mL) | 4 µM (≈ 2.03 µg/mL) | 8 µM (≈ 4.06 µg/mL) | 8 µM (≈ 4.06 µg/mL) | 8 µM (≈ 4.06 µg/mL) | 8 µM (≈ 4.06 µg/mL) | 8 µM (≈ 4.06 µg/mL) | 3 µM | 1.5
11 | Nc1ccc(C(=O)O)c(O)c1 [AMINOSALICYLIC ACID] | 62.5 µM (≈ 9.57 µg/mL) | 62.5 µM (≈ 9.57 µg/mL) | 32 µM (≈ 4.9 µg/mL) | 125 µM (≈ 19.1 µg/mL) | 125 µM (≈ 19.1 µg/mL) | 1000 µM (≈ 153 µg/mL) | > 1000 µM | 32 µM (≈ 4.9 µg/mL) | 125 µM (≈ 19.1 µg/mL) | 500 µM (≈ 76.6 µg/mL) |  | 
12 | NNC(=O)c1ccncc1 [ISONIAZID] | 0.5 µM (≈ 0.0686 µg/mL) | 1 µM (≈ 0.137 µg/mL) | > 250 µM | > 250 µM | > 250 µM | > 250 µM | > 250 µM | 4 µM (≈ 0.549 µg/mL) | 8 µM (≈ 1.1 µg/mL) | 8 µM (≈ 1.1 µg/mL) |  | 
